Measurements taken from PMC8788976 (Veterinary Medicine and Science, 2021).

How the values were obtained:
[1] = Single oral dose pharmacokinetic study in Beagle dogs; type: in vivo; details: for AUC 24h / AUC last / C max: mean ± SD; for T last / T max: median (range)
Procedure, shortened: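 Single oral dose of 1 or 4 mg/kg given as micronised drug in gelatine capsules, followed by 5 ml water; dogs fasted overnight until 4 h post-dose. Jugular blood taken pre-dose, at 0.25–12 h, then daily to day 21. K3-EDTA plasma (2500 g, 15 min, 4°C) stored at −80°C. Parent and pyrazol metabolite measured by SPE then HPLC-MS/MS (celecoxib internal standard). Non-compartmental analysis: Cmax observed; AUC by linear trapezoidal rule; AUCinf extrapolated using the terminal rate constant.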

[2] = Plasma concentrations in the single dose arthritis induction study; type: in vivo, Beagle dogs
Procedure, shortened: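 Ten male Beagles (23–36 months, 9–12 kg); six received oral 4 mg/kg on day 0 and again on day 12. Urate crystal suspension injected into the stifle joint on days 0 (2 h post-dose), 2, 7, 14 and 21. Jugular blood taken at each injection time and processed as for plasma PK. Parent and pyrazol metabolite quantified by HPLC-MS/MS.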

[3] = Plasma concentrations in the repeated dose arthritis induction study; type: in vivo, Beagle dogs
Procedure, shortened: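 Twelve male Beagles given oral 8 mg/kg on day 0, then 4 mg/kg weekly on days 7, 14 and 21, with stifle urate crystal inductions during the study. Jugular blood taken at time points including each intra-articular injection, and through day 56. Plasma processed as in the PK study. Pyrazol metabolite quantified by SPE then HPLC-MS/MS; values reported as mean ± SD.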

[4] = Population PK model of enflicoxib and pyrazol metabolite; set-up: species or system Beagle dogs
Procedure, shortened: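 Population PK model built from two sources. Toxicokinetic data: 228 samples from 12 Beagles, days 1 and 28, daily 1 or 4 mg/kg. PK data: 341 parent/metabolite samples from 26 Beagles in the oral PK and two arthritis studies. Structure: two-compartment parent (first-order absorption with lag, first-order elimination) and three-compartment metabolite. Body weight included as covariate. Evaluated by visual predictive check (90% intervals); parameter CIs from non-parametric bootstrap.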

[5] = tested on: urate crystal-induced acute arthritis; type: in vivo, Beagle dogs; details: plasma level, acute arthritis induction model in dogs
Procedure, shortened: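 Efficacy dataset: 18 enflicoxib-treated dogs from both urate arthritis studies, giving 71 paired observations of plasma parent or pyrazol metabolite level and lameness score taken at the same time. These pairs were linked to the population PK model to define the minimum effective plasma concentration.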

[6] = tested on: COX-2 enzymes isolated from sheep placenta; details: ref Wagemakers et al., 2009; cited from earlier work
[7] = tested on: urate crystal-induced acute arthritis; assay: Single dose arthritis induction study; type: in vivo, Beagle dogs
Procedure, shortened: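 Male Beagles (23–36 months, 9–12 kg). Groups: six dogs oral 4 mg/kg on days 0 and 12; three dogs reference coxib 2 mg/kg on days 0 and 14; one dog untreated. Stifle urate crystal injections on days 0 (2 h post-dose), 2, 7, 14 and 21. Blinded scoring before and 0.5–12 h after each injection. Standing plus walking lameness summed as CLS; pain scored on palpation.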

## NS(=O)(=O)c1ccc(-n2nc(C(F)(F)F)cc2-c2ccc(F)cc2F)cc1 [Pyrazol metabolite]
[1]; single oral enflicoxib 1 mg/kg
  AUC 24h: 1104 ± 502 ng·h/mL
  AUC last: 40,784 ± 10,228 ng·h/ml
  C max: 165.8 ± 48.5 ng/mL
  T last: 480 h
  T max: 132.0 (96–168) h
[1]; single oral enflicoxib 4 mg/kg
  AUC 24h: 2647 ± 1322 ng·h/mL
  AUC last: 132,329 ± 33,065 ng·h/ml
  C max: 577.0 ± 203.4 ng/mL
  T last: 480 h
  T max: 132.0 (96–168) h
[1]; single oral enflicoxib 1 or 4 mg/kg, not adequately determinable
  terminal half-life read from the graphic profile: around 14 days
[2]; day 0, single 4 mg/kg enflicoxib, average ± SD
  plasma concentration: 59 ± 34 ng/mL
[2]; day 2, single 4 mg/kg enflicoxib, average ± SD
  plasma concentration: 207 ± 191 ng/mL
[2]; day 7, single 4 mg/kg enflicoxib, average ± SD
  plasma concentration: 321 ± 241 ng/mL
[2]; day 14, after second 4 mg/kg dose on day 12, average ± SD
  plasma concentration: 492 ± 240 ng/mL
[2]; day 21, after second 4 mg/kg dose on day 12, average ± SD
  plasma concentration: 398 ± 172 ng/mL
[3]; day 23, 8 mg/kg loading, 4 mg/kg on days 7, 14, 21
  maximum plasma level: 1748 ± 334 ng/mL
[3]; day 56, 28 days after last dose administration
  plasma level at end of experimental period: 348 ± 152 ng/mL
[4]; apparent clearance of pyrazol metabolite, bootstrap
  CLM/F (θ7), Bootstrap Median: 0.111 L/h
[4]; apparent clearance of pyrazol metabolite, θ7·(WGT/9.9)^0.75
  CLM/F (θ7), Value: 0.111 L/h
[4]; central compartment, assumed the same as that of enflicoxib
  VM/F (θ4), Value: 6.59 L
[4]; central compartment, bootstrap
  VM/F (θ4), Bootstrap Median: 6.60 L
[4]; central-deep peripheral, bootstrap
  CLM2/F (θ12), Bootstrap Median: 0.132 L/h
[4]; central-shallow peripheral, bootstrap
  CLMP/F (θ8), Bootstrap Median: 13.2 L/h
[4]; deep peripheral compartment, bootstrap
  VM2/F (θ13), Bootstrap Median: 13.5 L
[4]; deep peripheral compartment, θ13·(WGT/9.9)^1.0
  VM2/F (θ13), Value: 13.4 L
[4]; distribution clearance central-deep peripheral, θ12·(WGT/9.9)^0.75
  CLM2/F (θ12), Value: 0.131 L/h
[4]; distribution clearance central-shallow peripheral, θ8·(WGT/9.9)^0.75
  CLMP/F (θ8), Value: 13.2 L/h
[4]; population PK model
  estimated terminal half-life: 13.8 days
[4]; random parameter, %CV
  Inter-individual variability on CLM/F, Value: 31%
  Residual variability, Value: 20%
[4]; random parameter, bootstrap
  Inter-individual variability on CLM/F, Bootstrap Median: 31%
  Residual variability, Bootstrap Median: 20%
[4]; shallow peripheral compartment, bootstrap
  VMP/F (θ9), Bootstrap Median: 29.33 L
[4]; shallow peripheral compartment, θ9·(WGT/9.9)^1.0
  VMP/F (θ9), Value: 29.3 L
[5]
  Minimum Effective Concentration (MEC): 411 ng/mL
[6]
  selectivity for COX-2 versus COX-1: more than 250 fold

## NS(=O)(=O)c1ccc(-n2nc(C(F)(F)F)cc2-c2ccc(F)cc2)cc1 [mavacoxib]
[7]; days 0 and 7, mavacoxib 2 mg/kg on days 0 and 14
  lameness and pain after induction: some degree of lameness and pain
[7]; days 14 and 21, after second administration on day 14, mavacoxib 2 mg/kg
  lameness or pain after induction: none or mild lameness or pain
